Assay [1] has as its system PC-3. The assay can be described thus: Induction of morphological changes in human PC-3 cells assessed as reduction in cell density at 0.24 uM measured after 24 hrs by phase contrast microscopy. It counts as functional, cell-based. Summed up:
(§1)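 PC3 cells were seeded at 1×10^5 per well in 6-well plates and treated after 24 h, with or without 1 mM N-acetyl-L-cysteine. The same observation field was imaged by phase contrast microscopy at 1, 2, 3, 4 and 24 h. DMSO vehicle served as control.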

Assay [2] has as its system PC-3. The assay can be described thus: Cytotoxicity against human PC-3 cells assessed as reduction in cell viability at 0.24 uM measured after 24 hrs in presence of antioxidant N-acetyl-L-cysteine by SRB assay. It is filed as functional, cell-based. The essentials:
(§2)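 SRB assay: PC3 seeded 1×10^4 per well, after 24 h exposed 24 h at 37 °C, 5% CO2 with or without 1 mM N-acetyl-L-cysteine; vehicle 0.1% DMSO. Fixed with 15% TCA at 4 °C for 1 h, dried, stained 0.4% sulforhodamine B, dye solubilized in 10 mM Tris, absorbance 540 nm; ANOVA/Tukey.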
On the technique in general: In SRB staining, fixed cells bind dye roughly in proportion to their protein.

Assay [3] deals with PC-3. The assay can be described thus: Induction of ROS generation in human PC-3 cells at 0.24 uM measured after 30 mins by CellROX reagent based flow cytometry. It is filed as functional, cell-based. Summed up:
(§3)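 PC3 seeded 1×10^5 per well in 6-well plates, after 24 h treated together with CellROX green (5 μM final) for 30 min at 37 °C; 0.1% DMSO negative control, 1 mM H2O2 positive control. Cells collected and CellROX-positive fraction measured by flow cytometry.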
On the technique in general: Flow cytometry measures light scatter and fluorescence of single cells or particles in a stream.

In assay [4] the test system is PC-3. The assay can be described thus: Induction of ROS generation in human PC-3 cells at 0.24 uM measured after 30 mins by CellROX reagent based confocal microscopy. It is filed as functional, cell-based. The essentials: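 Confocal ROS imaging of PC3: cells loaded with 2.5 μM CellROX green plus 0.5 μM MitoTracker Red for 30 min at 37 °C, washed three times in PBS, imaged immediately; DMSO vehicle and H2O2 controls.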

The subject of assay [5] is PC-3. The assay can be described thus: Cell cycle arrest in human PC-3 cells assessed as up regulation of CDKN1A gene expression at 0.24 uM measured after 3 hrs by qPCR analysis. It counts as functional, cell-based.
For assay [6], the system named is PC-3. The assay can be described thus: Induction of apoptosis in human PC-3 cells assessed as late apoptotic cells at 0.24 uM measured after 6 hrs by Alexa Fluor 488-annexin V/propidium iodide staining based flow cytometry (reference value: 3.37%). It counts as functional.
Assay [7] relates to PC-3. The assay can be described thus: Induction of apoptosis in human PC-3 cells assessed as necrotic cells at 0.24 uM measured after 6 hrs by Alexa Fluor 488-annexin V/propidium iodide staining based flow cytometry (reference value: 1.28%). It is filed as functional.
Assay [8] concerns PC-3. The assay can be described thus: Induction of morphological changes in human PC-3 cells assessed as reduction in cell density at 0.05 uM measured after 24 hrs by phase contrast microscopy. It counts as functional, cell-based. The essentials:
as §1

Assay [9] deals with PC-3. The assay can be described thus: Cytotoxicity against human PC-3 cells assessed as reduction in cell viability at 0.05 uM measured after 24 hrs in presence of antioxidant N-acetyl-L-cysteine by SRB assay. It is filed as functional, cell-based. Summed up: as §2
In assay [10] the test system is PC-3. The assay can be described thus: Induction of ROS generation in human PC-3 cells at 0.05 uM measured after 30 mins by CellROX reagent based flow cytometry. It is filed as functional, cell-based. The essentials:
as §3

The subject of assay [11] is PC-3. The assay can be described thus: Cell cycle arrest in human PC-3 cells assessed as reduction in cell accumulation at G0/G1 phase in presence of antioxidant N-acetyl-L-cysteine at 0.05 uM measured after 3 hrs by propidium iodide staining based flow cytometry. It is filed as functional. Summed up: (§4)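 PC3 cells seeded 1×10^5 per well in 6-well plates, exposed 3 h, with or without 1 mM N-acetyl-L-cysteine pretreatment; vehicle 0.1% DMSO. Harvested with trypsin-EDTA, fixed in 75% ethanol in PBS at 4 °C for 30 min, stained 1 h with RNase (1.5 mg mL^-1) and propidium iodide (90 μg mL^-1); DNA content by flow cytometry. Phase fractions compared with control by ANOVA/Tukey.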

Assay [12] has as its system PC-3. The assay can be described thus: Cell cycle arrest in human PC-3 cells assessed as reduction in cell accumulation at S phase in presence of antioxidant N-acetyl-L-cysteine at 0.05 uM measured after 3 hrs by propidium iodide staining based flow cytometry. It is filed as functional. The essentials: as §4
Assay [13] has as its system PC-3. The assay can be described thus: Cell cycle arrest in human PC-3 cells assessed as down regulation of CCND1 gene expression at 0.05 uM measured after 3 hrs by qPCR analysis. It counts as functional, cell-based. The essentials: (§5)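 Seeded 1×10^5 cells per well in 6-well plates; PC3 treated 3 h. Total RNA extracted, qPCR; each target normalized to reference gene (β-actin) by efficiency-corrected ΔΔCt (Pfaffl) against a control calibrator sample, efficiencies from amplification profiles. Mean ± SEM of four independent experiments.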

Assay [14] deals with PC-3. The assay can be described thus: Induction of apoptosis in human PC-3 cells assessed as viable cells at 0.05 uM measured after 6 hrs by Alexa Fluor 488-annexin V/propidium iodide staining based flow cytometry (reference value: 89.37%). It is filed as functional. The settings on record: read-out: Activity.
For assay [15], the system named is PC-3. The assay can be described thus: Induction of apoptosis in human PC-3 cells assessed as early apoptotic cells at 0.05 uM measured after 6 hrs by Alexa Fluor 488-annexin V/propidium iodide staining based flow cytometry (reference value: 6%). It counts as functional.
For assay [16], the system named is PC-3. The assay can be described thus: Induction of apoptosis in human PC-3 cells assessed as late apoptotic cells at 0.05 uM measured after 6 hrs by Alexa Fluor 488-annexin V/propidium iodide staining based flow cytometry (reference value: 3.37%). It counts as functional.
Assay [17] deals with PC-3. The assay can be described thus: Induction of apoptosis in human PC-3 cells assessed as effect on BAX gene expression at 0.05 uM measured after 3 hrs by qPCR analysis. It is filed as functional, cell-based. Summed up:
as §5
In general terms: Real-time PCR tracks product formation cycle by cycle.

Assay [18] has as its system PC-3. The assay can be described thus: Induction of DNA damage in human PC-3 cells assessed as increase in phosphorylated gamma-H2AX expression at 0.05 uM measured after 6 hrs by DAPI staining based confocal laser scanning microscopy. It is filed as functional, cell-based. Summed up: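 γ-H2AX immunostaining: PC3 on coverslips (1×10^5 cells), serum-starved 18 h, then treated (methods state 1 h; legend states 6 h); fixed 3.7% formaldehyde, permeabilized 0.25% Triton X-100, blocked 3% albumin, anti-phospho-H2A.X Ser139 (1:500) then Alexa Fluor 488 secondary, DAPI nuclei; confocal, 500 cells per slide, three experiments; UVC 20 min positive control.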

Active and inactive are the calls of the source. The rule behind the calls is not given here.

Regarding `COc1cc(/C=C/C(=O)N2CCC=CC2=O)cc(OC)c1OCCCOc1no[n+]([O-])c1S(=O)(=O)c1ccccc1`, the result in the assay on PC-3 [1], in the assay with PC-3 [3], with PC-3 [4] and in the assay with PC-3 [5] was Active. Further, the result in the assay on PC-3 [2] was inactive. Besides, the results for the Activity with PC-3 [6] and in the assay on PC-3 [7] were 43.61% and 0.81%, respectively.
With `COc1cc(/C=C/C(=O)N2CCC=CC2=O)cc(OC)c1OCCCCCCCCCCCCOc1no[n+]([O-])c1S(=O)(=O)c1ccccc1`, the outcome with PC-3 [8], with PC-3 [10], with PC-3 [11], with PC-3 [12], with PC-3 [13] and in the assay with PC-3 [18] was Active. For the same compound, the result in the assay on PC-3 [9] and with PC-3 [17] was inactive. The viability at 0.05 µM with PC-3 [14] is 12.6%. Besides, the figures for the Activity in the assay on PC-3 [15] and in the assay on PC-3 [16] were 6.6% and 81.12%, respectively.
